Measurements taken from ChEMBL document CHEMBL4190389, “Synthesis and activity of di- or trisubstituted N-(phenoxyalkyl)- or N-{2-[2-(phenoxy)ethoxy]ethyl}piperazine derivatives on the central nervous system” (Bioorg Med Chem Lett, 2018).
Calls of active or inactive are those of the source. No cut-off for these calls is given here.

Legend:
Mus musculus [1] = experiment: Anxiolytic-like activity in Albino Swiss CD-1 mouse assessed as increase in number of punished crossings at 1.25 mg/kg, ip administered for 30 mins prior to test measured for 1 min by four-plate test; assay type: functional, organism-based
Outline: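 Four-plate test in mice; compounds or clorazepate given i.p. 30 min before testing, vehicle 0.9% NaCl; read-out was number of punished crossings; mean ± SEM, n = 8–10 mice per group; doses compared with one-way statistics (F) against vehicle.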

Mus musculus [2] = experiment: Antidepressant-like activity in Albino Swiss CD-1 mouse assessed as immobility time at 5 mg/kg, ip administered 30 mins prior to test measured for last 4 mins of 6 mins observation by forced swim test (reference value: 153.9 to 201.9 secs); assay type: functional
[3] = biological target: 5-hydroxytryptamine receptor 6 (Homo sapiens, UniProt P50406); experiment: Displacement of [3H]LSD from recombinant human 5-HT6 receptor expressed in CHO cells cell membranes after 60 mins by liquid scintillation counting method
[4] = biological target: T1, 5-hydroxytryptamine receptor 1A (Homo sapiens) (UniProt P08908); experiment: Displacement of [3H]8-OH-DPAT from recombinant human 5-HT1A receptor expressed in HEK293 cell membranes at 10^-5 M after 60 mins by liquid scintillation counting method
T1 sequence (whole entry): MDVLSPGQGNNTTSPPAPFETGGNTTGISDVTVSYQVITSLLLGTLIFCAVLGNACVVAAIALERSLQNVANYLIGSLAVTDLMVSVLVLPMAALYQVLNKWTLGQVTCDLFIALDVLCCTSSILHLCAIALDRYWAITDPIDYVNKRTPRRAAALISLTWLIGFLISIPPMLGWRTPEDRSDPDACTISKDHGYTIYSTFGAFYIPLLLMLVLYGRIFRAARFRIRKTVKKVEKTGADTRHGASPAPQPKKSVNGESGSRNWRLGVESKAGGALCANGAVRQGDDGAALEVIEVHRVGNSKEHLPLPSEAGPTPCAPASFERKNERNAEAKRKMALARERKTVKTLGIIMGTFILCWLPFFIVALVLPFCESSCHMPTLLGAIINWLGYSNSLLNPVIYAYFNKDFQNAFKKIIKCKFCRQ

[5] = biological target: T2, 5-hydroxytryptamine receptor 2A (Homo sapiens, UniProt P28223); experiment: biochemical; assay type: cell-based, HEK293
Mus musculus [6] = experiment: Anxiolytic-like activity in Albino Swiss CD-1 mouse assessed as increase in number of punished crossings at 10 mg/kg, ip administered for 30 mins prior to test measured for 1 min by four-plate test; assay type: functional, organism-based
Outline: (§1)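 Four-plate test in mice, i.p., 30 min before test; vehicle 0.9% NaCl; doses 1.25–10 mg/kg; number of punished crossings counted; mean ± SEM, n = 8–10 mice per group; ANOVA F statistics.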

[7] = biological target: T3, 5-hydroxytryptamine receptor 7 (Homo sapiens, UniProt P34969); experiment: Displacement of [3H]LSD from recombinant human 5-HT7 receptor expressed in CHO cell membranes at 10^-5 M after 60 mins by liquid scintillation counting method
Mus musculus [8] = experiment: Antidepressant-like activity in Albino Swiss CD-1 mouse assessed as immobility time at 20 mg/kg, ip administered 30 mins prior to test measured for last 4 mins of 6 mins observation by forced swim test (reference value: 153.9 to 201.9 secs); assay type: functional
D(2) dopamine receptor [9] = biological target: T4, D(2) dopamine receptor (Homo sapiens, UniProt P14416); experiment: Displacement of [3H]methylspiperonee from recombinant human D2 receptor expressed in HEK293 cell membranes at 10^-5 M after 60 mins by liquid scintillation counting method
Mus musculus [10] = experiment: Toxicity in Albino Swiss CD-1 mouse assessed as effect on locomotory activity at 5 to 10 mg/kg, ip administered for 30 mins prior to test measured for 1 min; assay type: organism-based; conditions: in vivo
Outline: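 Mice dosed i.p. 30 min before test; vehicle groups received 0.9% NaCl. Spontaneous locomotion scored as number of crossings during a 1-min session. Each dose compared with its own vehicle group by Student t-test; mean ± SEM, n = 8–10 mice per group.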

Mus musculus [11] = experiment: Antidepressant-like activity in Albino Swiss CD-1 mouse assessed as immobility time at 10 mg/kg, ip administered 30 mins prior to test measured for last 4 mins of 6 mins observation by forced swim test (reference value: 153.9 to 201.9 secs); assay type: functional
[12] = biological target: T5, Alpha-1A adrenergic receptor (Homo sapiens) (UniProt P35348); experiment: Displacement of [3H]prazosin from recombinant human alpha1 adrenoceptor expressed in CHO cell membranes at 10^-5 M after 30 mins by liquid scintillation counting method
T5 sequence (whole entry): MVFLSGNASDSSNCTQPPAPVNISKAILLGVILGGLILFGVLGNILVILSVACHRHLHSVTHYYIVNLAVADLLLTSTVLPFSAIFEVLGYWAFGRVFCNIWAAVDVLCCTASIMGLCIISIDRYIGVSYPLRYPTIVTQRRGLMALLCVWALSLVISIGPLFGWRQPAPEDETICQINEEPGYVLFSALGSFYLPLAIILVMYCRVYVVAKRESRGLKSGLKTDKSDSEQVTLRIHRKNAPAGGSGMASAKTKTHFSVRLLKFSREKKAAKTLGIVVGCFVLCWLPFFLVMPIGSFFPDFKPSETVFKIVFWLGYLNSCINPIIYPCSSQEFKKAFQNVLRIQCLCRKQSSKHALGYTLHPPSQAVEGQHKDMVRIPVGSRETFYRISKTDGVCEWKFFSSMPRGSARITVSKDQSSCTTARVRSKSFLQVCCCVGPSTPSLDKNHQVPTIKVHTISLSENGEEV

[13] = biological target: T3, 5-hydroxytryptamine receptor 7; experiment: biochemical; assay type: cell-based, CHO
[14] = biological target: T1, 5-hydroxytryptamine receptor 1A (Homo sapiens); experiment: Antagonist activity at human 5-HT1A receptor expressed in CHO-K1 cells co-expressing Galpha16 assessed as decrease in serotonin-induced calcium mobilization preincubated for 25 mins followed by serotonin challenge measured for 30 secs by aequorin-derived luminescence assay relative to control; assay type: functional, cell-based
Mus musculus [15] = experiment: Anxiolytic-like activity in Albino Swiss CD-1 mouse assessed as increase in number of punished crossings at 2.5 to 5 mg/kg, ip administered for 30 mins prior to test measured for 1 min by four-plate test; assay type: functional, organism-based; outline: as §1
D(2) dopamine receptor [16] = biological target: T4, D(2) dopamine receptor; experiment: Displacement of [3H]methylspiperonee from recombinant human D2 receptor expressed in HEK293 cells cell membranes after 60 mins by liquid scintillation counting method
D(2) dopamine receptor [17] = biological target: T4, D(2) dopamine receptor; experiment: Agonist activity at human D2 receptor expressed in CHO-K1 cells co-expressing Galphaqi5 assessed as increase apomorphine-induced calcium mobilization measured for 30 secs by aequorin-derived luminescence assay relative to apomorphine; assay type: functional, cell-based
[18] = biological target: T6, 5-hydroxytryptamine receptor 1A (Homo sapiens, UniProt P08908); experiment: Displacement of [3H]8-OH-DPAT from recombinant human 5-HT1A receptor expressed in HEK293 cell membranes after 60 mins by liquid scintillation counting method
T6 sequence (P08908 whole entry): T1 sequence (whole entry)

[19] = biological target: T1, 5-hydroxytryptamine receptor 1A (Homo sapiens); experiment: Agonist activity at human 5-HT1A receptor expressed in CHO-K1 cells co-expressing Galpha16 assessed as increase in calcium mobilization measured for 30 secs by aequorin-derived luminescence assay relative to serotonin; assay type: functional, cell-based
[20] = biological target: T3, 5-hydroxytryptamine receptor 7; experiment: Agonist activity at human 5-HT7 receptor expressed in CHO-K1 cells assessed as increase in serotonin-induced cAMP level after 1 hr by TR-FRET assay relative to serotonin; assay type: functional, cell-based
Mus musculus [21] = experiment: Toxicity in Albino Swiss CD-1 mouse assessed as effect on locomotory activity at 1.25 to 5 mg/kg, ip administered for 30 mins prior to test measured for 1 min; assay type: organism-based; conditions: in vivo
[22] = biological target: T3, 5-hydroxytryptamine receptor 7; experiment: Antagonist activity at human 5-HT7 receptor expressed in CHO-K1 cells assessed as decrease in serotonin-induced cAMP level after 1 hr by TR-FRET assay; assay type: functional, cell-based
Mus musculus [23] = experiment: Toxicity in Albino Swiss CD-1 mouse assessed as death at 30 mg/kg, ip; assay type: organism-based; conditions: in vivo
Outline: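 Deaths counted in mice during maximal electroshock (MES) seizure testing after i.p. dosing, 6 mice per dose (3 or 1 at some top doses); recorded as number dead/number tested alongside protection and rotarod motor impairment (10 rpm); untreated control group included.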

[24] = biological target: T2, 5-hydroxytryptamine receptor 2A; experiment: Antagonist activity at human 5-HT2A receptor expressed in CHO-K1 cells co-expressing Galpha16 assessed as decrease in serotonin calcium mobilization preincubated for 30 mins followed by serotonin challenge measured for 30 secs by aequorin-derived luminescence assay; assay type: functional, cell-based
[25] = biological target: T3, 5-hydroxytryptamine receptor 7; experiment: Antagonist activity at human 5-HT7 receptor expressed in CHO-K1 cells assessed as decrease in serotonin-induced cAMP level after 1 hr by TR-FRET assay relative to control; assay type: functional, cell-based
D(2) dopamine receptor [26] = biological target: T4, D(2) dopamine receptor; experiment: Antagonist activity at human D2 receptor expressed in CHO-K1 cells co-expressing Galphaqi5 assessed as decrease in apomorphine-induced calcium mobilization preincubated for 30 mins followed by apomorphine challenge measured for 30 secs by aequorin-derived luminescence assay; assay type: functional, cell-based
[27] = biological target: T7, Alpha-1A adrenergic receptor (Homo sapiens, UniProt P35348); experiment: Displacement of [3H]prazosin from recombinant human alpha1 adrenoceptor expressed in CHO cell membranes after 30 mins by liquid scintillation counting method
T7 sequence (P35348 whole entry): T5 sequence (whole entry)

[28] = biological target: T6, 5-hydroxytryptamine receptor 1A; experiment: (§2) Antagonist activity at human 5-HT1A receptor expressed in CHO-K1 cells co-expressing Galpha16 assessed as decrease in serotonin calcium mobilization preincubated for 25 mins followed by serotonin challenge measured for 30 secs by aequorin-derived luminescence assay; assay type: functional, cell-based
[29] = biological target: T1, 5-hydroxytryptamine receptor 1A (Homo sapiens); experiment: as §2; assay type: functional, cell-based

T4 sequence (P14416 whole entry): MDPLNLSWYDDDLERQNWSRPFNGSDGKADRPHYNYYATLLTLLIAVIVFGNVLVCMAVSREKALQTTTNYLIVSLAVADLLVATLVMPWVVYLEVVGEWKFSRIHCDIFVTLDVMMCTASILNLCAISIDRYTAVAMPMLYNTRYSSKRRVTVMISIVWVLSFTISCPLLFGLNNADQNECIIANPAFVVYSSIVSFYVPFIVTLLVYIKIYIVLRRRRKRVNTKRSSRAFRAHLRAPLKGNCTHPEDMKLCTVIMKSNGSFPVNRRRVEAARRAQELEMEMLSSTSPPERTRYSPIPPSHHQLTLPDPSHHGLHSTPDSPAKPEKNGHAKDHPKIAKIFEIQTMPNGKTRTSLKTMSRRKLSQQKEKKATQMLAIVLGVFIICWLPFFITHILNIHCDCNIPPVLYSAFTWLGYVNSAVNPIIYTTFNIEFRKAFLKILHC
T3 sequence (P34969 whole entry): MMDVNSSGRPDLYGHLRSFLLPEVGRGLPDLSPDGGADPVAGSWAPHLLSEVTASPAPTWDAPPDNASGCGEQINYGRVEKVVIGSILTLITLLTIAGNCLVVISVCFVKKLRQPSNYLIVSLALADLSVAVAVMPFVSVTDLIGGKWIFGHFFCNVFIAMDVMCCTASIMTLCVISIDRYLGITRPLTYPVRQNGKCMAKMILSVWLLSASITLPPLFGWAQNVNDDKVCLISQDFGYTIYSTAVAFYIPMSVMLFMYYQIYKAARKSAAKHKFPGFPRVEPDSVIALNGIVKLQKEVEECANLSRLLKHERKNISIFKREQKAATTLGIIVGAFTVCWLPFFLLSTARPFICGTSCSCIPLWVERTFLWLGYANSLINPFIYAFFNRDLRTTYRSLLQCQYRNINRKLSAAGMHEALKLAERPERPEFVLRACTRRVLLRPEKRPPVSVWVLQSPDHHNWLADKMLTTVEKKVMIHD
Sequence of 5-hydroxytryptamine receptor 6 (P50406 whole entry): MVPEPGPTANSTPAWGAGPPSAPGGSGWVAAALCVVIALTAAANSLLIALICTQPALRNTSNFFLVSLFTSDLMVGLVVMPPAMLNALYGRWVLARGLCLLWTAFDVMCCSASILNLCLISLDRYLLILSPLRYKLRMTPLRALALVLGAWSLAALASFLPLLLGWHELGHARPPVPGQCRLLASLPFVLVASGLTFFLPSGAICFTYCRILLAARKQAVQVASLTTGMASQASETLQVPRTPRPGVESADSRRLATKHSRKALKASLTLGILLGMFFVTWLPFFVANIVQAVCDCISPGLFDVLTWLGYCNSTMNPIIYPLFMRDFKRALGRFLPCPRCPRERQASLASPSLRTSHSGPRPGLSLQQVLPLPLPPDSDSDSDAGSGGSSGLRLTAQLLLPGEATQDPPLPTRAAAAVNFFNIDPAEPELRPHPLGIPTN
T2 sequence (P28223 whole entry): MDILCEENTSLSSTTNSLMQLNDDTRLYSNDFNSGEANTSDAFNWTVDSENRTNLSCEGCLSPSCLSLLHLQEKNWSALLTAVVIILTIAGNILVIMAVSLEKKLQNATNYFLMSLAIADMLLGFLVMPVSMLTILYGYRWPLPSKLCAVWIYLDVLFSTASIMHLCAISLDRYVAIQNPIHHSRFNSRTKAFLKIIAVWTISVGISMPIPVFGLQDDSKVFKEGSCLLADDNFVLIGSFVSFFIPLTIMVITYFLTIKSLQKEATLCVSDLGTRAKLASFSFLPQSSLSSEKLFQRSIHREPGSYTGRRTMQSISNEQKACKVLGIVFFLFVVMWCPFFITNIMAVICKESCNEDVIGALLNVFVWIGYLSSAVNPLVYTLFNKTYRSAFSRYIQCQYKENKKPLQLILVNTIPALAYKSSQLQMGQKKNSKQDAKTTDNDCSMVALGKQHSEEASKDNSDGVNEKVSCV

Row | SMILES | Time (Mus musculus [2]) [s] | Ki [3] [nM] | inhibition [4] | Ki [5] [nM] | Activity (Mus musculus [6]) | Time (Mus musculus [8]) [s] | inhibition (D(2) dopamine receptor [9]) | Activity (Mus musculus [10]) | Time (Mus musculus [11]) [s] | inhibition [12] | Ki [13] [nM] | other results
1 | O=C(O)C1N=C(c2ccccc2)c2cc(Cl)ccc2NC1=O (configuration not stated) | – | – | – | – | – | – | – | – | – | – | – | Activity (Mus musculus [1]): Active
2 | Cc1cc(C)c(OCCOCCN2CCN(CCO)CC2)c(C)c1.Cl.Cl | 182.6 | > 5000 | inactive | > 5000 | Active | 197.3 | inactive | Non-Toxic | 198.1 | inactive | – | inhibition [7]: inactive
3 | Cc1cc(C)c(OCCOCCN2CCN(Cc3ccccc3)CC2)c(C)c1.Cl.Cl | 176.5 | > 5000 | inactive | 498 | Active | 157.5 | inactive | Non-Toxic | 182.4 | inactive | 3160 | –
4 | COc1ccccc1N1CCN(CCOCCOc2cc(C)cc(C)c2C)CC1.Cl.Cl | 165.6 | 1540 | – | 159 | – | 156.1 | – | – | 141.9 | – | 89 | Emax [14]: 4%; Activity (Mus musculus [15]): Active; Ki (D(2) dopamine receptor [16]): 162 nM; Emax (D(2) dopamine receptor [17]): 1%; Ki [18]: 32 nM; Emax [19]: 5%; Emax [20]: 9%; Activity (Mus musculus [21]): Non-Toxic; IC50 [22]: 2340 nM; Kb [22]: 995 nM; Activity (Mus musculus [23]): Non-Toxic; IC50 [24]: 4010 nM; Emax [25]: 11%; IC50 (D(2) dopamine receptor [26]): 78.5 nM; Kb (D(2) dopamine receptor [26]): 23.4 nM; Ki [27]: 14 nM; IC50 [28]: 376 nM; Kb [29]: 92.3 nM
